Assay results from ChEMBL document CHEMBL1142354, “Synthesis and biological evaluation of (hetero)arylmethyloxy- and arylmethylamine-phenyl derivatives as potent P-glycoprotein modulating agents” (J Med Chem, 2008).
pEC50: −log10 of the molar value.

What was measured:
[1] = target: T1, ATP-dependent translocase ABCB1 (Homo sapiens, UniProt P08183); assay: Activation of human P-glycoprotein ATPase in Caco-2 cells assessed as ATP depletion at 100 uM; format: cell-based; settings: caco-2, 100 µM
[2] = target: T1, ATP-dependent translocase ABCB1; assay: Inhibition of human P-glycoprotein mediated [3H]vinblastine transport in human Caco-2 cells; format: cell-based
Caco-2 = assay: Ratio of permeability from basolateral to apical side over apical to basolateral side in human Caco-2 cells
[3] = Cytotoxicity against human Adr cells assessed as LDH release upto 50 uM after 48 hrs; format: cell-based
Method in brief: (§1)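 MCF-7/Adr cells, which overexpress P-gp, were exposed in complete medium with or without test compound. LDH released into the medium was read with CytoTox-One substrate mix: 10 min at room temperature in the dark, then stop solution, fluorescence ex 560/em 590 nm. Cytotoxicity % is (treated LDH − medium background)/(total LDH of lysed untreated cells − background) × 100.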

MCF7 [4] = assay: Cytotoxicity against human MCF7 cells assessed as LDH release upto 50 uM after 48 hrs; format: cell-based; settings: mcf7, 48 h
[5] = target: T2, Broad substrate specificity ATP-binding cassette transporter ABCG2 (Homo sapiens, UniProt Q9UNQ0); assay: Inhibition of human BCRP pump mediated [3H]mitoxantrone transport in human Caco-2 cells; format: cell-based
T2 sequence (Q9UNQ0 whole entry): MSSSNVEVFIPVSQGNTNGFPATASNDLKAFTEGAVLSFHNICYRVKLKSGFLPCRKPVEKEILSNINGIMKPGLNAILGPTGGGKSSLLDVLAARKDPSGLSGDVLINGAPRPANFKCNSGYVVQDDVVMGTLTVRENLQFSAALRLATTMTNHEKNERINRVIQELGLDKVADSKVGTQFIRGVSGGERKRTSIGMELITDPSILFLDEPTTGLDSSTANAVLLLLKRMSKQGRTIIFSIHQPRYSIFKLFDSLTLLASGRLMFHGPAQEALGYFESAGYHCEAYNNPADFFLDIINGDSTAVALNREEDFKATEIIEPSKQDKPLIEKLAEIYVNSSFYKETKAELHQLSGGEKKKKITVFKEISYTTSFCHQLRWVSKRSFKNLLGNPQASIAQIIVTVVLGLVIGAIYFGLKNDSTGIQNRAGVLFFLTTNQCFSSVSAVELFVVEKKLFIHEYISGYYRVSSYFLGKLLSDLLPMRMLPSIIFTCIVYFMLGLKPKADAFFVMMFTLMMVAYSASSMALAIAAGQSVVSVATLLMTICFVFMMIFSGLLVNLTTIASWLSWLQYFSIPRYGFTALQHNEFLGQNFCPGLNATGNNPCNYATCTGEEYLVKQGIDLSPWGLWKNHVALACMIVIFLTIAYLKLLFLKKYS
Method in brief: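 Caco-2 cells were grown 21 days on multiscreen filters at 10 000 cells/well, and monolayers were used at TEER >800 Ω×cm². 20 nM [³H]-mitoxantrone was added basolaterally with or without compound (0.20–400 µM) for 120 min at 37 °C, and apical appearance was scintillation-counted. Percent inhibition at each concentration gave EC50; three independent determinations, triplicate samples.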

MCF7 [6] = assay: Cytotoxicity against adriamycin-resistant human MCF7 cells assessed as LDH release at 1 uM after 48 hrs; format: cell-based; settings: mcf7, 48 h; method in brief: as §1

T1 sequence (P08183 whole entry): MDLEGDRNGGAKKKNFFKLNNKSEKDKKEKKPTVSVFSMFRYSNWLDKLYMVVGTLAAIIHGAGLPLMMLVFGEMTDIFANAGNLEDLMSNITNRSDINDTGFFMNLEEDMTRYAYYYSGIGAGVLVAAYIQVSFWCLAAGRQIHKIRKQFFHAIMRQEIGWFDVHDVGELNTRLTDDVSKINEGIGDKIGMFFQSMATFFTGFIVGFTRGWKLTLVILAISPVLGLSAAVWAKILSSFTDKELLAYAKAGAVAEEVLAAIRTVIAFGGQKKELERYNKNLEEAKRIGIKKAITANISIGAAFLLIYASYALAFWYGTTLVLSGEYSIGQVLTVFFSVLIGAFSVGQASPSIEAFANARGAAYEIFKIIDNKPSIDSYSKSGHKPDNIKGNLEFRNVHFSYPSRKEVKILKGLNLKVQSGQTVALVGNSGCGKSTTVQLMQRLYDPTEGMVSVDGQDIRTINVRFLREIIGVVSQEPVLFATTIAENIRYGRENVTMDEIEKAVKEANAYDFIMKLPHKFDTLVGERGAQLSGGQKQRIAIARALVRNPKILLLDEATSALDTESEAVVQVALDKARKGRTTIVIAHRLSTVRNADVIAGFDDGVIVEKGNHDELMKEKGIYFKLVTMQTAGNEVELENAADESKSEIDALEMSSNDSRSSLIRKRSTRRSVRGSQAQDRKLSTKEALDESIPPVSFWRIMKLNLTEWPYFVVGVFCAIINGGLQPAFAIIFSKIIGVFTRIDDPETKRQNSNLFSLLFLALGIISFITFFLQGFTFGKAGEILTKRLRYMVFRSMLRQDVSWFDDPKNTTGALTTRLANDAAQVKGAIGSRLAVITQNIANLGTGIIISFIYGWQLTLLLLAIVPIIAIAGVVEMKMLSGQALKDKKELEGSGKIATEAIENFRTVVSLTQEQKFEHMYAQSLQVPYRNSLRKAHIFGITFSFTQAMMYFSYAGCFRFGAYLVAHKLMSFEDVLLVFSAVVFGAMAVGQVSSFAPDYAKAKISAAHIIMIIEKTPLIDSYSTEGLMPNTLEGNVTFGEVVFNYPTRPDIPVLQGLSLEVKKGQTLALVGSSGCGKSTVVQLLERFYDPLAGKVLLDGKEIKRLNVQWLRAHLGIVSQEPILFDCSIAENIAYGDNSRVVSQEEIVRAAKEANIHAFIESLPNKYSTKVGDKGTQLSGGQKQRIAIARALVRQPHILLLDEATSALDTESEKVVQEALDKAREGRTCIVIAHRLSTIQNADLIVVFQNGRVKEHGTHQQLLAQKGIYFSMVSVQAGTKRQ

Row | SMILES | Activity [1] | pEC50 [2] | Ratio (Caco-2) | Activity [3] | Activity (MCF7 [4]) | pEC50 [5] | Activity (MCF7 [6]) [%]
1 | COc1cccc(CCc2ccccc2OCc2ccccc2)c1 | Not Active |  |  |  |  |  | 
2 | c1ccc(CCc2ccccc2OCc2ccccc2)cc1 | Active | < 3.00 |  |  |  |  | 
3 | c1ccc(CCc2ccccc2OCc2ccccn2)cc1 | Not Active |  |  |  |  |  | 
4 | COc1cccc(CCc2ccccc2OCc2cccnc2)c1 | Active | < 3.00 |  |  |  |  | 
5 | c1ccc(CCc2ccccc2OCc2cccnc2)cc1 | Active |  |  |  |  |  | 
6 | COc1cccc(CCc2ccccc2OCc2cccc(OC)c2)c1 | Not Active |  | 13 |  |  |  | 
7 | COc1cccc(CCc2ccccc2OCc2cccc(OC)c2OC)c1 | Active |  |  | Not Active | Not Active | 3.92 | 
8 | COc1cccc(COc2ccccc2CCc2ccccc2)c1OC | Not Active | 6.10 | 0.95 | Not Active | Not Active | 4.12 | 
9 | COc1cccc(CCc2ccccc2NCc2cc(OC)cc(OC)c2)c1 | Not Active | 6.05 | 6.9 | Not Active | Not Active |  | 
10 | COc1cccc(CCc2ccccc2OCc2ccccc2OC)c1 | Not Active | 4.92 | 8.7 |  |  |  | 
11 | COc1cccc(CCc2ccccc2OCc2cc(OC)cc(OC)c2)c1 | Not Active | 5.60 | 6.7 |  |  |  | 
12 | COc1cc(COc2ccccc2CCc2ccccc2)cc(OC)c1 | Not Active | 5.80 | 5.7 |  |  |  | 
13 | COc1ccc(COc2ccccc2CCc2ccccc2)cc1OC | Not Active | 6.12 | 2.1 | 10% |  | 4.24 | 
14 | c1ccc(CCc2ccccc2OCc2ccncc2)cc1 | Active | 4.74 | 1.3 |  |  |  | 
15 | COc1ccccc1COc1ccccc1CCc1ccccc1 | Not Active | 4.70 | 1.4 |  |  |  | 
16 | COc1cccc(CCc2ccccc2NCc2ccc(OC)c(OC)c2)c1 | Not Active | 6.74 | 5.6 | Not Active | Not Active | 6.30 | 
17 | COc1cccc(CCc2ccccc2NCc2cccc(OC)c2OC)c1 | Not Active | 7.07 | 5.5 | Not Active | Not Active | 5.82 | 
18 | COc1cccc(CCc2ccccc2OCc2ccc(OC)c(OC)c2)c1 | Not Active | 6.19 | 5.1 | Not Active | Not Active | 3.82 | 
19 | COc1cccc(CCc2ccccc2OCc2ccncc2)c1 | Active | 6.07 | 2.1 |  |  |  | 50
20 | COc1cccc(CCc2ccccc2OCc2ccccn2)c1 | Not Active |  |  |  |  |  | 
21 | COc1cc2c(cc1OC)CN(CCc1ccc(NC(=O)c3cccc4c(=O)c5cccc(OC)c5[nH]c34)cc1)CC2 | Not Active |  |  |  |  |  | 
22 | COc1ccc(COc2ccccc2CCc2ccccc2)cc1 | Not Active | 5.51 | 5.1 |  |  |  | 
23 | COc1cccc(CCc2ccccc2NCc2cccc(OC)c2)c1 | Not Active | 6.32 | 2.9 | 10% |  | 5.15 | 
24 | COc1ccc(COc2ccccc2CCc2cccc(OC)c2)cc1 | Not Active | 5.28 | 7.6 |  |  |  | 
